Experimental data as given in ChEMBL document CHEMBL1147718, “Design, synthesis, antibacterial, and QSAR studies of myristic acid derivatives” (2006).
Converted amounts (≈) assume the structure as drawn.

Tests used:
Assay type in all cases: functional
Details in all cases: read-out: -Log MIC (converted)
Micrococcus luteus = experiment: Antibacterial activity against Micrococcus luteus
Summary of the method: (§1)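 Serial dilution MIC in double strength nutrient broth-IP against S. aureus, M. luteus and E. coli. Derivatives dissolved in DMSO as […] stock. Activity reported as −log MIC.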

Escherichia coli = experiment: Antibacterial activity against Escherichia coli; summary of the method: as §1
Staphylococcus aureus = experiment: Antibacterial activity against Staphylococcus aureus; summary of the method: as §1

| Structure (SMILES) | MIC (Micrococcus luteus) [µM] | MIC (Escherichia coli) [µM] | MIC (Staphylococcus aureus) [µM] |
| --- | --- | --- | --- |
| CCCCCCCCCCCCCC(=O)NCCCC | 2450 (≈ 696 µg/mL) | 3550 (≈ 1010 µg/mL) | 2140 (≈ 606 µg/mL) |
| CCCCCCCCCCCCCC(=O)OC [METHYL TETRADECANOATE] | 5130 (≈ 1240 µg/mL) | 4170 (≈ 1010 µg/mL) | 4170 (≈ 1010 µg/mL) |
| CCCCCCCCCCCCCC(=O)OCC [ETHYL TETRADECANOATE] | 2450 (≈ 629 µg/mL) | 2450 (≈ 629 µg/mL) | 3890 (≈ 998 µg/mL) |
| CCCCCCCCCCCCCC(=O)OCCCC [BUTYL TETRADECANOATE] | 4370 (≈ 1240 µg/mL) | 3550 (≈ 1010 µg/mL) | 2630 (≈ 748 µg/mL) |
| CCCCCCCCCCCCCC(=O)Nc1ccc(OC)cc1 | 1780 (≈ 593 µg/mL) | 2400 (≈ 800 µg/mL) | 1510 (≈ 505 µg/mL) |
| CCCCCCCCCCCCCC(=O)OCCCCCC [HEXYL TETRADECANOATE] | 1290 (≈ 403 µg/mL) | 2570 (≈ 803 µg/mL) | 1580 (≈ 495 µg/mL) |
| CCCCCCCCCCCCCC(=O)Nc1ccccc1 | 1950 (≈ 592 µg/mL) | 3160 (≈ 960 µg/mL) | 1950 (≈ 592 µg/mL) |
| CCCCCCCCCCCCCC(=O)NN [TETRADECANEHYDRAZIDE] | 5130 (≈ 1240 µg/mL) | 4170 (≈ 1010 µg/mL) | 4170 (≈ 1010 µg/mL) |
| CCCCCCCCCCCCCC(=O)Nc1ccccc1OC | 1780 (≈ 593 µg/mL) | 2400 (≈ 800 µg/mL) | 1510 (≈ 505 µg/mL) |
| O=C(O)c1cn(C2CC2)c2cc(N3CCNCC3)c(F)cc2c1=O [CIPROFLOXACIN] | 468 (≈ 155 µg/mL) | 468 (≈ 155 µg/mL) | 468 (≈ 155 µg/mL) |
| CCCCCCCCCCCCCC(=O)OCCC(C)C [ISOPENTYL TETRADECANOATE] | 2000 (≈ 596 µg/mL) | 3020 (≈ 901 µg/mL) | 1660 (≈ 495 µg/mL) |
| CCCCCCCCCCCCCC(=O)Nc1ccccc1[N+](=O)[O-] | 1740 (≈ 606 µg/mL) | 3470 (≈ 1210 µg/mL) | 1380 (≈ 481 µg/mL) |
| CCCCCCCCCCCCCC(=O)OCCCCC [PENTYL TETRADECANOATE] | 2000 (≈ 596 µg/mL) | 3020 (≈ 901 µg/mL) | 2000 (≈ 596 µg/mL) |
| CCCCCCCCCCCCCC(=O)OCCC [PROPYL TETRADECANOATE] | 2340 (≈ 634 µg/mL) | 4570 (≈ 1240 µg/mL) | 2340 (≈ 634 µg/mL) |
| CCCCCCCCCCCCCC(=O)Nc1cccc([N+](=O)[O-])c1 | 3470 (≈ 1210 µg/mL) | 2750 (≈ 960 µg/mL) | 2750 (≈ 960 µg/mL) |
| CCCCCCCCCCCCCC(=O)OC(C)C [ISOPROPYL MYRISTATE] | 2240 (≈ 605 µg/mL) | 3720 (≈ 1000 µg/mL) | 2240 (≈ 605 µg/mL) |
| CCCCCCCCCCCCCC(=O)Nc1ccccc1Cl | 1780 (≈ 601 µg/mL) | 2690 (≈ 910 µg/mL) | 1480 (≈ 500 µg/mL) |
| CCCCCCCCCCCCCC(=O)NCCC | 2570 (≈ 693 µg/mL) | 3720 (≈ 1000 µg/mL) | 2570 (≈ 693 µg/mL) |
| CCCCCCCCCCCCCC(=O)Nc1ccc(Cl)cc1 | 1480 (≈ 500 µg/mL) | 2690 (≈ 910 µg/mL) | 1480 (≈ 500 µg/mL) |
| CCCCCCCCCCCCCC(N)=O [TETRADECANAMIDE] | 5130 (≈ 1170 µg/mL) | 3090 (≈ 703 µg/mL) | 2570 (≈ 584 µg/mL) |
| CCCCCCCCCCCCCC(=O)OCc1ccccc1 [BENZYL TETRADECANOATE] | 1860 (≈ 593 µg/mL) | 2510 (≈ 800 µg/mL) | 1580 (≈ 505 µg/mL) |
| CCCCCCCCCCCCCC(=O)N(CC)CC | 2140 (≈ 606 µg/mL) | 2240 (≈ 635 µg/mL) | 2630 (≈ 746 µg/mL) |
| CCCCCCCCCCCCCC(=O)OCCCCCCCC [OCTYL TETRADECANOATE] | 1170 (≈ 400 µg/mL) | 2340 (≈ 798 µg/mL) | 1170 (≈ 400 µg/mL) |
| CCCCCCCCCCCCCC(=O)Nc1ccc([N+](=O)[O-])cc1 | 1740 (≈ 606 µg/mL) | 2750 (≈ 960 µg/mL) | 1380 (≈ 481 µg/mL) |
| CCCCCCCCCCCCCC(=O)OCC(C)C [ISOBUTYL TETRADECANOATE] | 1740 (≈ 494 µg/mL) | 3160 (≈ 900 µg/mL) | 1740 (≈ 494 µg/mL) |
| CCCCCCCCCCCCCC(=O)OCCCCCCC [HEPTYL TETRADECANOATE] | 1510 (≈ 494 µg/mL) | 2450 (≈ 802 µg/mL) | 1230 (≈ 402 µg/mL) |
| CCCCCCCCCCCCCC(=O)O [MYRISTIC ACID] | 3310 (≈ 756 µg/mL) | 5500 (≈ 1260 µg/mL) | 3310 (≈ 756 µg/mL) |
| CCCCCCCCCCCCCC(=O)Nc1cccc(Cl)c1 | 1170 (≈ 397 µg/mL) | 2690 (≈ 910 µg/mL) | 1480 (≈ 500 µg/mL) |
